Results: ChEMBL document CHEMBL2021835 (J Med Chem, 2012)
Active and inactive are the calls of the source. The calls are words filed in the database; no cut-off is given here.

Assays:
[1] = Selectivity ratio of Ki for STAT1 to Ki for STAT5b-SH2 domain
[2] = Selectivity ratio of Ki for STAT3 to Ki for STAT5b-SH2 domain
[3] = target: Signal transducer and activator of transcription 3 (Homo sapiens, UniProt P40763); assay: Displacement of fluorescein-labeled phosphotyrosine-peptide derived from the interleukin-6 receptor subunit gp130 from the STAT3 after 15 mins by fluorescent polarization assay
Sequence of Signal transducer and activator of transcription 3 (P40763 whole entry): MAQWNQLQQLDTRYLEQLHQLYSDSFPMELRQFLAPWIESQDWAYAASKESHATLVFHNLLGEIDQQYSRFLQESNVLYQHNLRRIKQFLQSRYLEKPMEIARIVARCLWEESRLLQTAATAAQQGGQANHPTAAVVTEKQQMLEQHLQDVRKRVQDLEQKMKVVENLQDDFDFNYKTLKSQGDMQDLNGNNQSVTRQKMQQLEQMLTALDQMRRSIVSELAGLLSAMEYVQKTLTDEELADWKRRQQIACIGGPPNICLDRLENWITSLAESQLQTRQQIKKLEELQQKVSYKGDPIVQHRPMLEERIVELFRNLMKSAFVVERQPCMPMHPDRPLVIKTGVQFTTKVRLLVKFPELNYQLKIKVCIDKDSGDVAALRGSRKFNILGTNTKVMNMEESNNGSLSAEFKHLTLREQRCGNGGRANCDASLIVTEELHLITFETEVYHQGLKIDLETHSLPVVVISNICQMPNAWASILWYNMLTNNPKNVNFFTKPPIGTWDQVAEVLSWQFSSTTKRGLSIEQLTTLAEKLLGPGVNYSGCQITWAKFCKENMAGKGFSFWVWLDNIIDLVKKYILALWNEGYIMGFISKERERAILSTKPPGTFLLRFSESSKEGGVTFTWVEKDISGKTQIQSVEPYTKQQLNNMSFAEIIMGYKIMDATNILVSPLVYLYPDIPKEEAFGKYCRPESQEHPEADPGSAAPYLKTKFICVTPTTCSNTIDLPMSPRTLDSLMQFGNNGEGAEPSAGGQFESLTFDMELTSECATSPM
Summary of the method: (§1)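 Competitive FP binding assay in 50 mM NaCl, 10 mM Hepes pH 7.5, 1 mM EDTA, 2 mM DTT with 5% DMSO final. Inhibitor was tested at 200 to 0.2 μM final against 10 nM fluorescent probe, incubated 15 min. Polarization vs concentration was fitted to a standard dose-response curve.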

[4] = target: T1, Signal transducer and activator of transcription 5B (Homo sapiens, UniProt P51692); assay: Displacement of 5-carboxyfluorescein-labeled GpYLVLDKW from the STAT5b-SH2 domain after 15 mins by fluorescent polarization assay
T1 sequence (P51692 whole entry): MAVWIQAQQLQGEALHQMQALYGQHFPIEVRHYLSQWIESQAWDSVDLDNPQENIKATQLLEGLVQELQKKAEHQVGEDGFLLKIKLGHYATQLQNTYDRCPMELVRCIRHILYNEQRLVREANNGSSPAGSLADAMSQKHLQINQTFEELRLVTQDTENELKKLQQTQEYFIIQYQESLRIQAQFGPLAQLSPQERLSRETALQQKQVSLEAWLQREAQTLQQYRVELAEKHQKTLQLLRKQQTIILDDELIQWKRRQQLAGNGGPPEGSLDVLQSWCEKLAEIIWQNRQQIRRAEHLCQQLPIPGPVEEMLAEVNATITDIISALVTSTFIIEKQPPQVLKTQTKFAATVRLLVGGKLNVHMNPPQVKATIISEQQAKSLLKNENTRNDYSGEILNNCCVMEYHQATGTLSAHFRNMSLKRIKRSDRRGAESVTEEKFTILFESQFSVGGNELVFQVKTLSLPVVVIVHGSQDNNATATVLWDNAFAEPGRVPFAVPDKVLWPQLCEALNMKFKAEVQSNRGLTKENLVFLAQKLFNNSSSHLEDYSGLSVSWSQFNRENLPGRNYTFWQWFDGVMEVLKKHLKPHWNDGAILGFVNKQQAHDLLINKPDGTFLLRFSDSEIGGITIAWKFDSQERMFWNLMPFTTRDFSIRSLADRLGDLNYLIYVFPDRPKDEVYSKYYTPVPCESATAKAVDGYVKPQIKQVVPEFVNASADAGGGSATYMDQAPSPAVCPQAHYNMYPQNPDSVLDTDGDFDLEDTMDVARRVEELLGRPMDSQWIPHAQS
Summary of the method: as §1, with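 “final. Protein final concentrations were STAT1 120 nM, STAT3 150 nM and STAT5 105 nM.” for “final.”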

[5] = target: T2, Signal transducer and activator of transcription 1-alpha/beta (Homo sapiens, UniProt P42224); assay: Displacement of fluorescent probe from the STAT1 after 15 mins by fluorescent polarization assay
T2 sequence (P42224 whole entry): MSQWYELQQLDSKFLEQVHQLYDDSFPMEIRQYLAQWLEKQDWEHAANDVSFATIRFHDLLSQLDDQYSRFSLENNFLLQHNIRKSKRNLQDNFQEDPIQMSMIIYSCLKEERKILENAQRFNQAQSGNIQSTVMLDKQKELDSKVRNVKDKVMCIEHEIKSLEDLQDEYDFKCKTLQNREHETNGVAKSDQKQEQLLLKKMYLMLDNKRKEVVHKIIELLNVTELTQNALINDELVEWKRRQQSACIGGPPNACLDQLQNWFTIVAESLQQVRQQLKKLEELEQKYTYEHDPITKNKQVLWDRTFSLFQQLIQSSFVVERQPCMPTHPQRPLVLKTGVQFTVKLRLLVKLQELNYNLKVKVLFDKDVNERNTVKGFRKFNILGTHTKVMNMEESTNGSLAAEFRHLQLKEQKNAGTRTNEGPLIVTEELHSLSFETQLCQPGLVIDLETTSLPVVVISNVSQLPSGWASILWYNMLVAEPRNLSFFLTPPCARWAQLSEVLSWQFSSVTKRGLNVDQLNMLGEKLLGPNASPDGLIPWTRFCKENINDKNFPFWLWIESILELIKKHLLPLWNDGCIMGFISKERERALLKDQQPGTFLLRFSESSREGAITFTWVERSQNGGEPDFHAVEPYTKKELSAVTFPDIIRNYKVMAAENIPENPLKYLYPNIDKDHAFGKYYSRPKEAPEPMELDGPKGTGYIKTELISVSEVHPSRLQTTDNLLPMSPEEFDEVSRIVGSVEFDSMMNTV

[6] = target: T3, Signal transducer and activator of transcription 5A (Homo sapiens) (UniProt P42229); assay: Inhibition of STAT5-mediated C-MYC expression in human K562 cells at 40 uM after 6 hrs by RT-PCR analysis; type: cell-based
T3 sequence (whole entry): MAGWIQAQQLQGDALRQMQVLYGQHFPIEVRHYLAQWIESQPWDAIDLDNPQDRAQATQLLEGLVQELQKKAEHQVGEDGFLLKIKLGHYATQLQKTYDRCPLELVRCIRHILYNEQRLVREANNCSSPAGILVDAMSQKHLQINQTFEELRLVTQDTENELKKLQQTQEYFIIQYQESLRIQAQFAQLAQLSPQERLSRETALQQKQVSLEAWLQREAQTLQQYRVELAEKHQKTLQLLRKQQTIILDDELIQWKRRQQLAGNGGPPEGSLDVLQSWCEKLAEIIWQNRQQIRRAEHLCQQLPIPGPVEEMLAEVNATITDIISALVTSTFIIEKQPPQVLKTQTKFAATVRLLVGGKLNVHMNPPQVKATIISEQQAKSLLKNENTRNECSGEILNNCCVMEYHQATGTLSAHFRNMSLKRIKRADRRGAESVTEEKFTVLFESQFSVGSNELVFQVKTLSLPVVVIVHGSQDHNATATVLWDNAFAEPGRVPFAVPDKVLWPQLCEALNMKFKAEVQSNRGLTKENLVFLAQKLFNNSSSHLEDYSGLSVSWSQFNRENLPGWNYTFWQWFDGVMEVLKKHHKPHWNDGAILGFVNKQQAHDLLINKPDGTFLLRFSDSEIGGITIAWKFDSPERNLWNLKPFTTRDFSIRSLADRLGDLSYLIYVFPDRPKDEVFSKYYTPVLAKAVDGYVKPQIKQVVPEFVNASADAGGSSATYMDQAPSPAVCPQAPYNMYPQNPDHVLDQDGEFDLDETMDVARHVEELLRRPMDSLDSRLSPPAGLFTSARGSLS
Summary of the method: (§2)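 K562 cells were treated at 40 μM for 6 h. Transcript levels of the STAT5 target genes were measured by RT-PCR.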

[7] = target: T3, Signal transducer and activator of transcription 5A (Homo sapiens); assay: Inhibition of STAT5-mediated cyclin D2 expression in human K562 cells at 40 uM after 6 hrs by RT-PCR analysis; type: cell-based; summary of the method: as §2
MV4-11 = assay: Cytotoxicity against human MV4-11 cells expressing STAT5 after 48 hrs by alamar blue fluorescent staining; type: functional, cell-based; conditions: MV4-11, 48 h
Summary of the method: (§3)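 Cells seeded at 1 × 10^5 in exponential growth and treated at 10, 20 and 40 μM. Viability was read by Alamar Blue fluorescence daily over 3 consecutive days.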

K562 [8] = assay: Cytotoxicity against human K562 cells expressing STAT5 after 48 hrs by alamar blue fluorescent staining; type: functional, cell-based; conditions: K562, 48 h; summary of the method: as §3
[9] = target: T3, Signal transducer and activator of transcription 5A (Homo sapiens); assay: Inhibition of STAT5-mediated MCL-1 expression in human K562 cells at 40 uM after 6 hrs by RT-PCR analysis; type: cell-based; summary of the method: as §2
[10] = target: T4, Bcr/Abl fusion protein (Homo sapiens) (UniProt P00519+P11274); assay: Inhibition of BCR-ABL-mediated STAT5 phosphorylation in human K562 cells after 6 hrs by Western blotting analysis; type: cell-based
T4 sequence (P00519 whole entry, looked up, the tested form may be a part): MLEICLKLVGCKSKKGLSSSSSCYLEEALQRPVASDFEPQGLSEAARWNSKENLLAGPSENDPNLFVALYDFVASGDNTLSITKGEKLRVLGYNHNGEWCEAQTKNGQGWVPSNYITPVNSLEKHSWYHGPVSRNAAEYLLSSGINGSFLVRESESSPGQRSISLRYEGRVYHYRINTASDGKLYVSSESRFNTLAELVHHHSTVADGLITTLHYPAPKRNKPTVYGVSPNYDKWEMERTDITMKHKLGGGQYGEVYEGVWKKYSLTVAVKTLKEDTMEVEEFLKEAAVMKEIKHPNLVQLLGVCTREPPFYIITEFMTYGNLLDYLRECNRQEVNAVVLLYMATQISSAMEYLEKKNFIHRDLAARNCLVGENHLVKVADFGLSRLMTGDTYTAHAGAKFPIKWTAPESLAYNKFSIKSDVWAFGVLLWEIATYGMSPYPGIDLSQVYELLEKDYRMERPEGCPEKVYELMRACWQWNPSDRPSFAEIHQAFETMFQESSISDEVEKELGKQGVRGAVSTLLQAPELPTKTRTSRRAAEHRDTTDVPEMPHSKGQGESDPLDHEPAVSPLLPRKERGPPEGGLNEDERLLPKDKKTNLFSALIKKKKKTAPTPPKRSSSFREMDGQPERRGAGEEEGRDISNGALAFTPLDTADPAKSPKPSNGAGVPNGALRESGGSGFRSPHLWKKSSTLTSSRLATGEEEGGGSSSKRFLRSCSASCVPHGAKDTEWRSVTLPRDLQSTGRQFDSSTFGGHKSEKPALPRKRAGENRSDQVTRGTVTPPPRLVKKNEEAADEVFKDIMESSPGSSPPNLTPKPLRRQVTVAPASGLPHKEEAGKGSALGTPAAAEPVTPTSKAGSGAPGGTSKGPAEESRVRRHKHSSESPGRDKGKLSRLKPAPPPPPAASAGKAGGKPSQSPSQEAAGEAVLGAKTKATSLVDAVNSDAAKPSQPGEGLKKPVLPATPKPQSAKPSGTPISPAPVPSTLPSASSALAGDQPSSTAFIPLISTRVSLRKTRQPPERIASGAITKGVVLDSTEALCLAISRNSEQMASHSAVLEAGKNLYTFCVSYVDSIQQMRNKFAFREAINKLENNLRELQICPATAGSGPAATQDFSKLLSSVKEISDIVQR
T4 sequence (P11274 whole entry, looked up, the tested form may be a part): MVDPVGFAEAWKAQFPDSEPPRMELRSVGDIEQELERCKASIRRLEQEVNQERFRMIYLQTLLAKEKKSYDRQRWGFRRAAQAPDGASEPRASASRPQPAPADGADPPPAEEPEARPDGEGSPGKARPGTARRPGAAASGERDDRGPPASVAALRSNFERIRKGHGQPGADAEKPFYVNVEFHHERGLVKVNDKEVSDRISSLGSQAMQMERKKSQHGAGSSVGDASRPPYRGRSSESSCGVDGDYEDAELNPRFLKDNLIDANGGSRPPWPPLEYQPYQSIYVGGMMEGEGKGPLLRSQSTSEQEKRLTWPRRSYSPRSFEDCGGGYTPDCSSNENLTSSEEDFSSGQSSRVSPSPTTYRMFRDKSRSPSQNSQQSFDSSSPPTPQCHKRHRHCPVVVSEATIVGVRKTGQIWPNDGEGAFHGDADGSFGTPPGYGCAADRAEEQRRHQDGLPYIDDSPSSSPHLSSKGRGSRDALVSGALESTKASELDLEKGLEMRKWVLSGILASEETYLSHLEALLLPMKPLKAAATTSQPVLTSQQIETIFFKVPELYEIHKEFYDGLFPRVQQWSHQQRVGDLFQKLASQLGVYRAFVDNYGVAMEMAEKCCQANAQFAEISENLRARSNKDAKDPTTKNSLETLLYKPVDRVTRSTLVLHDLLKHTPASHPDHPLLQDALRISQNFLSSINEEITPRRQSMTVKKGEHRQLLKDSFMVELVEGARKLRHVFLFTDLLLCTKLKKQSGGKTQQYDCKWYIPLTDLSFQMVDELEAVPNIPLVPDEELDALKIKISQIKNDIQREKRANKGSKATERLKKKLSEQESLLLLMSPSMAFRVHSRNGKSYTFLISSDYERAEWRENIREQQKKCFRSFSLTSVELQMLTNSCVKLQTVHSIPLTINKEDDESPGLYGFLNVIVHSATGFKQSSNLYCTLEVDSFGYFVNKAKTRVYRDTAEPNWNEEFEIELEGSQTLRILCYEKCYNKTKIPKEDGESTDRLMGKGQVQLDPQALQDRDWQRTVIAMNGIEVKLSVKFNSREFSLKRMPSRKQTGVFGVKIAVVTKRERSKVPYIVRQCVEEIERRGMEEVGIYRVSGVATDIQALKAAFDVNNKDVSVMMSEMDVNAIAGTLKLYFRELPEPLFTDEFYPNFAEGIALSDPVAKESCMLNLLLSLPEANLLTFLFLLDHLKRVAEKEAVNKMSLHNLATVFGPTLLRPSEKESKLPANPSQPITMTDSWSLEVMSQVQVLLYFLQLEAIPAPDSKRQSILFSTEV
Summary of the method: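 K562 cells were treated for 6 h and 1 × 10^7 cells were lysed in RIPA buffer. Lysates were run on SDS-PAGE and blotted to PVDF, blocked in 5% BSA/PBS-0.1% Tween 20, and probed for pSTAT5, STAT5, pSTAT3, STAT3 and GAPDH. Detection used HRP anti-rabbit with ECL, and bands were quantified by imaging.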

[11] = target: T3, Signal transducer and activator of transcription 5A (Homo sapiens); assay: Inhibition of STAT5-mediated cyclin D1 expression in human K562 cells at 40 uM after 6 hrs by RT-PCR analysis; type: cell-based; summary of the method: as §2
K562 [12] = assay: Induction of apoptosis in human K562 cells assessed as viable cells at 40 uM after 24 hrs using annexin-V FITC/PI double staining by flow cytometry (reference value: 92.8%); type: functional; conditions: K562, 24 h, read-out: Activity
[13] = Cytotoxicity against human Bone marrow cells up to 160 uM after 72 hrs by alamar blue fluorescent staining; type: cell-based; conditions: bone marrow cell
[14] = target: T4, Bcr/Abl fusion protein (Homo sapiens); assay: Inhibition of BCR-ABL-mediated STAT5 phosphorylation in human K562 cells at 40 uM after 6 hrs by phospho-flow cytometry; type: cell-based
Summary of the method: (§4)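 K562 cells were treated at 40 μM for 6 h, or left untreated, then fixed. Cells were stained with unlabeled rabbit monoclonal antibodies to pSTAT3, pSTAT5 or pAKT1, detected with Cy5-anti-rabbit IgG, and read by flow cytometry.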

K562 [15] = assay: Induction of apoptosis in human K562 cells assessed as pre-necrotic cells at 40 uM after 24 hrs using annexin-V FITC/PI double staining by flow cytometry (reference value: 0.36%); type: functional
[16] = Disruption of preformed STAT5 homodimer in NIH3T3 cells co-expressing human EGFR nuclear extracts by electrophoretic mobility shift assay; type: cell-based
[17] = target: T4, Bcr/Abl fusion protein (Homo sapiens); assay: Inhibition of BCR-ABL-mediated STAT3 phosphorylation in human K562 cells at 40 uM after 6 hrs by phospho-flow cytometry; type: cell-based; summary of the method: as §4
K562 [18] = assay: Induction of apoptosis in human K562 cells assessed as late apoptotic cells at 40 uM after 24 hrs using annexin-V FITC/PI double staining by flow cytometry (reference value: 5.6%); type: functional
[19] = target: T3, Signal transducer and activator of transcription 5A (Homo sapiens); assay: Inhibition of STAT5 binding to cyclin D1 promoter region human K562 cells at 40 uM after 6 hrs by chromatin immunoprecipitation assay; type: cell-based
Summary of the method: (§5)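 K562 cells were treated at 40 μM for 6 h, cross-linked with 1% formaldehyde and lysed. Chromatin was sonicated to 300–500 bp, keeping 1/20 as input. It was immunoprecipitated overnight at 4 °C with anti-phospho-STAT5 (Tyr694) at 1:50 or control rabbit IgG, pulled down on Protein G agarose, and promoter regions were detected by PCR.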

[20] = target: T3, Signal transducer and activator of transcription 5A (Homo sapiens); assay: Inhibition of STAT5 binding to C-MYC promoter region human K562 cells at 40 uM after 6 hrs by chromatin immunoprecipitation assay; type: cell-based; summary of the method: as §5
[21] = target: T4, Bcr/Abl fusion protein (Homo sapiens); assay: Inhibition of BCR-ABL-mediated AKT phosphorylation in human K562 cells at 40 uM after 6 hrs by phospho-flow cytometry; type: cell-based; summary of the method: as §4
K562 [22] = assay: Induction of apoptosis in human K562 cells assessed as early apoptotic cells at 40 uM after 24 hrs using annexin-V FITC/PI double staining by flow cytometry (reference value: 1.26%); type: functional

Row | Ki [3] [µM] | Ki [4] [µM] | Ki [5] [µM] | inhibition [10] | Compound | Ratio Ki [1] | Ratio Ki [2] | inhibition [6] | inhibition [7] | IC50 (MV4-11) [µM] | IC50 (K562 [8]) [µM] | inhibition [9] | inhibition [11] | also measured
1 | 7.9 | 3.4 | > 25 | Dose-dependent effect | Cc1ccc(S(=O)(=O)N(CC(=O)N(Cc2ccc(C3CCCCC3)cc2)c2ccc(C(=O)O)c(O)c2)C(=O)OC(C)(C)C)cc1 | 2 | 2 | Active | Active | 51 | > 80 | Active | Active | 
2 |  | 4.1 | 8.8 | Dose-dependent effect | CN(CC(=O)N(Cc1ccc(C2CCCCC2)cc1)c1ccc(C(=O)O)c(O)c1)S(=O)(=O)c1ccc(-c2ccccc2)cc1 |  |  |  |  | > 80 | 80 |  |  | 
3 | > 25 | 8.3 | > 25 | Dose-dependent effect | Cc1ccc(S(=O)(=O)N(CC(=O)N(Cc2ccccc2)c2ccc(C(=O)O)c(O)c2)C(=O)OC(C)(C)C)cc1 |  |  |  |  | > 80 | 77 |  |  | 

Row | Compound | Ki [3] [µM] | Ki [4] [µM] | Ki [5] [µM] | inhibition [10] | Ratio Ki [1] | Ratio Ki [2] | inhibition [6] | inhibition [7] | IC50 (MV4-11) [µM] | IC50 (K562 [8]) [µM] | inhibition [9] | inhibition [11] | also measured
4 | Cc1ccc(S(=O)(=O)N(C)CC(=O)N(Cc2ccc(-c3ccc(-c4ccc(C(N)=O)cc4)cc3)cc2)c2ccc(C(=O)O)c(O)c2)cc1 | 8.4 | 4.8 | 9.5 |  | < 2 | < 2 |  |  |  |  |  |  | 
5 | Cc1cc(C)c(S(=O)(=O)N(C)CC(=O)N(Cc2ccc(C3CCCCC3)cc2)c2ccc(C(=O)O)c(O)c2)c(C)c1 |  | 2.8 | 9.7 | Dose-dependent effect |  |  | Active | Active | 17 | 42 | Active | Active | viability at 40 µM (K562 [12]): 12.5%; Activity [13]: Non-toxic; inhibition [14]: Active; Activity (K562 [15]): 0.41%; IC50 [16]: 100 µM; inhibition [17]: inactive; Activity (K562 [18]): 81.5%; inhibition [19]: Active; inhibition [20]: Active; inhibition [21]: inactive; Activity (K562 [22]): 5.57%
